According to ChEMBL document CHEMBL5113552, “(-)-Epigallocatechin Gallate is a Noncompetitive Inhibitor of NAD Kinase” (ACS Med Chem Lett, 2022):
Activity calls are given as the source filed them. No cut-off for these calls is given here.

Key:
NAD kinase [1] = target: T1, NAD kinase (Homo sapiens, UniProt O95544); test: Inhibition of human NADK by HPLC analysis
T1 sequence (O95544 whole entry): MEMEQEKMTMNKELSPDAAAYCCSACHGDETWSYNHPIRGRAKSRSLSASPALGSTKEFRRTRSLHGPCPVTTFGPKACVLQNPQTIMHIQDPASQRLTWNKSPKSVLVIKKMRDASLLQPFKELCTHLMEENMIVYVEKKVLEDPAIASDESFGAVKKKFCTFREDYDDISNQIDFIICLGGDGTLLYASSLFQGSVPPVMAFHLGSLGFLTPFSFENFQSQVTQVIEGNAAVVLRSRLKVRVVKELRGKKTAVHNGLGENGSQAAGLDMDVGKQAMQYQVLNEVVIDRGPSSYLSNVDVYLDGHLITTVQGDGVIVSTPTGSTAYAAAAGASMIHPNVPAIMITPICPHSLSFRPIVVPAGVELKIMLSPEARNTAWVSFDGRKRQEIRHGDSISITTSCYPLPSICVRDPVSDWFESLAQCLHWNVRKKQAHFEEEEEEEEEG

CCRF-CEM = test: Cytotoxicity against human CCRF-CEM cells assessed as inhibition of cell growth; format: functional, cell-based
MOLT-4 = test: Cytotoxicity against human MOLT-4 cells assessed as inhibition of cell growth; format: functional, cell-based
RL = test: Cytotoxicity against human RL cells assessed as inhibition of cell growth; format: functional, cell-based
[2] = Cytotoxicity against human C85 cells assessed as inhibition of cell growth; format: functional, cell-based; conditions: CCCL-1
NAD kinase [3] = target: T1, NAD kinase; test: Inhibition of NADK (unknown origin) by HPLC analysis
[4] = target: T2, NAD kinase (Homo sapiens) (UniProt O95544); test: Binding affinity to human NADK (410 to 418 residues) assessed as decrease in deuterium incorporation at 80 uM measured after 30 mins by HDX-MS analysis; parameters: scale not given: the % may be the effect or the level left
T2 sequence (whole entry): T1 sequence (O95544 whole entry)

[5] = target: T2, NAD kinase (Homo sapiens); test: Binding affinity to human NADK (155 to 164 residues) assessed as decrease in deuterium incorporation at 80 uM measured after 30 mins by HDX-MS analysis; parameters: scale not given: the % may be the effect or the level left
NAD kinase [6] = target: T1, NAD kinase; test: Binding affinity to N-terminal full length NADK (unknown origin) expressed in Escherichia coli BL21(DE3) cells assessed as dissociation constant by surface plasmon resonance assay
NAD kinase [7] = target: T1, NAD kinase; test: Non-competitive inhibition of N-terminal full length NADK (unknown origin) expressed in Escherichia coli BL21(DE3) cells by enzymatic activity assay
A549 [8] = test: Cytotoxicity against human A549 cells harboring KRAS G12S mutant assessed as inhibition of cell growth at 50 uM
[9] = target: T2, NAD kinase (Homo sapiens); test: Binding affinity to human NADK (345 to 365 residues) assessed as decrease in deuterium incorporation at 80 uM measured after 30 mins by HDX-MS analysis; parameters: scale not given: the % may be the effect or the level left
PC-9 = test: Cytotoxicity against human PC-9 cells harboring wild type KRAS assessed as inhibition of cell growth at 60 uM measured on day 4; format: functional, cell-based
Procedure, shortened: (§1)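 Lung cancer cell lines (PC-9 KRAS WT, A549 KRAS G12S, H358 and H23 KRAS G12C) exposed to a range of concentrations. Growth curves were built by following cell number over days (day 4 is cited) against a DMSO control. n = 3 replicates; significance was judged at P < 0.05, 0.01 and 0.001.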

NCI-H23 = test: Cytotoxicity against human H23 cells harboring KRAS G12C mutant assessed as inhibition of cell growth at 30 uM; format: functional; procedure, shortened: as §1
A549 [10] = test: Cytotoxicity against human A549 cells harboring KRAS […] mutant assessed as inhibition of cell growth at 30 uM; format: functional, cell-based
NCI-H358 = test: Cytotoxicity against human H358 cells harboring KRAS G12C mutant assessed as inhibition of cell growth at 30 uM; format: functional; procedure, shortened: as §1
NAD kinase [11] = target: T1, NAD kinase; test: Inhibition of NADK delta 95 kinase domain (unknown origin) at 80 uM measured after 30 mins by […]

`Nc1ncnc2c1ncn2[C@@H]1O[C@H](CSSC[C@H]2O[C@@H](n3c(Br)nc4c(N)ncnc43)[C@H](O)[C@@H]2O)[C@@H](O)[C@H]1O` gave a Ki (NAD kinase [1]) of 6 µM.

Work on `NC(=S)c1cccnc1` yielded an IC50 (CCRF-CEM) of 10 µM, an IC50 (MOLT-4) of 10 µM and an IC50 (RL) of 10 µM. It also gave an IC50 [2] of 10 µM.

`Oc1cc(O)c2c(c1)O[C@H](c1cc(O)c(O)c(O)c1)[C@H](O)C2` [EPIGALLOCATECHIN] gave an IC50 (NAD kinase [3]) greater than 100 µM.

In the case of `O=C(O[C@@H]1Cc2c(O)cc(O)cc2O[C@@H]1c1cc(O)c(O)c(O)c1)c1cc(O)c(O)c(O)c1` [EPIGALOCATECHIN GALLATE], the Activity [4] is reported as 21.8%, the Activity [5] is reported as 12.9% and the Kd (NAD kinase [6]) is reported as 1.78 µM. It also gave a Ki (NAD kinase [7]) of 3.28 µM, an inhibition at 50 µM (A549 [8]) of 100% and an Activity [9] of 21.1%. The Activity (PC-9) was “Active”, the inhibition at 30 µM (NCI-H23) was 100% and the Activity (A549 [10]) was “Active”. For the same compound, the inhibition at 30 µM (NCI-H358) was 100% and the IC50 (NAD kinase [11]) was 0.96 µM.

In the case of `Nc1ncnc2c1ncn2[C@@H]1O[C@H](CSSC[C@H]2O[C@@H](n3cnc4c(N)ncnc43)[C@H](O)[C@@H]2O)[C@@H](O)[C@H]1O`, the Ki (NAD kinase [1]) is reported as 45 µM.

In the case of `Nc1ncnc2c1nc(Br)n2[C@@H]1O[C@H](CSSC[C@H]2O[C@@H](n3c(Br)nc4c(N)ncnc43)[C@H](O)[C@@H]2O)[C@@H](O)[C@H]1O`, the Ki (NAD kinase [1]) is reported as 6 µM.

Work on `Oc1cc(O)c2c(c1)O[C@@H](c1cc(O)c(O)c(O)c1)[C@H](O)C2` [(-)-GALLOCATECHIN] yielded an IC50 (NAD kinase [3]) greater than 100 µM.
